# Reference: article PMC12508127 (Nature Communications, 2025)
# Where two headings read alike, the source gives them in different places.
# Key:
# [1] = test system: FHB (Fusarium graminearum); conditions: in vivo
# [2] = test system: Fusarium oxysporum; type: cell-based; conditions: 1.56 mg/L
# [3] = test system: cucumber powdery mildew (CPM, Sphaerotheca fuliginea); conditions: in vivo
# [4] = test system: Fusarium graminearum; type: cell-based
# [5] = test system: Alternaria solani; type: cell-based; conditions: 1.56 mg/L
# [6] = test system: Sclerotinia sclerotiorum; type: cell-based; conditions: 1.56 mg/L
# [7] = test system: Exserohilum turcicum; type: cell-based; conditions: 1.56 mg/L
# [8] = test system: Phytophthora capsica; type: cell-based; conditions: 1.56 mg/L
# [9] = test system: Phytophthora infestans; type: cell-based
# [10] = test system: Ustilaginoidea virens; type: cell-based; conditions: 1.56 mg/L
# [11] = test system: Alternaria alternata; type: cell-based; conditions: 1.56 mg/L
# [12] = test system: Fusarium pseudograminearum; type: cell-based
# [13] = test system: zebrafish (Brachydanio rerio H-B.); experiment: Acute toxicity zebrafish, static test; type: in vivo
# In short: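 Juvenile zebrafish (not sexually mature) held at 22–23 °C on a 16–8 h light-dark cycle. Static exposure followed the national fish acute toxicity guideline. Definitive test used 1.20, 1.00, 0.833, 0.694, 0.578 and 0.482 mg a.i./L, with dechlorinated tap water as blank control. One replicate of 10 fish per group.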
# [14] = test system: deoxynivalenol (DON) content; type: in vivo, wheat; conditions: field; for DON content: wheat flour
# [15] = test system: WPM (Erysiphe graminis); type: in vivo; conditions: WPM field trial, 187.5 g a.i./ha
# [16] = Average thousand grain weight and yield increase, FHB field trial; type: in vivo, wheat; conditions: 150 g a.i./ha
# In short: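 Field plots (20 m2) in Huai'an, wheat variety yannong 1212, with Fusarium graminearum head blight. Test compound as 10% emulsifiable concentrate at 112.5, 150 and 180 g a.i./ha, sprayed at early and peak anthesis. Commercial fungicides served as positive controls and water as negative control. Five-point sampling, 100 mature spikes per point, pooled, air-dried and threshed. 1000 random grains weighed, three replicates per treatment.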
# [17] = target: porcine SDH (Sus scrofa, UniProt A5GZW8+D0VWV4+Q007T0); experiment: SDH activity assay; type: biochemical; conditions: read-out: Ki, Porcine; inhibition constant against porcine SDH
# Chain of porcine SDH (Q0QF01 43-664 partner): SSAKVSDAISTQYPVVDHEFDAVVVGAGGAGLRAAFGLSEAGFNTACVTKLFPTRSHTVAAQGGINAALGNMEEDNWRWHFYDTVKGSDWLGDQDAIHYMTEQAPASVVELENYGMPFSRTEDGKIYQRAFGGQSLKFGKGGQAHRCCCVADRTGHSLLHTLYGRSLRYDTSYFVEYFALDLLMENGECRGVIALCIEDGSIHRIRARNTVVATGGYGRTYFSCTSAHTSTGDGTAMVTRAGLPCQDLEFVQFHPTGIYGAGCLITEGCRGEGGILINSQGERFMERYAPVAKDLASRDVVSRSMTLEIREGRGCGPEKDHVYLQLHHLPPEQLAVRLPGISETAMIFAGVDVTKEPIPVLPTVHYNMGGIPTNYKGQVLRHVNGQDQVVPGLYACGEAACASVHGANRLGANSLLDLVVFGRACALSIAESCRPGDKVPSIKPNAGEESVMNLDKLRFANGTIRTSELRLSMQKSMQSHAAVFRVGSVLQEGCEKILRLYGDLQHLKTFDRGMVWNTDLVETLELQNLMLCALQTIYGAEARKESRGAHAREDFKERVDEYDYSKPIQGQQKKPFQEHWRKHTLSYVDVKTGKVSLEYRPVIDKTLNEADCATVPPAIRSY
# Chain of porcine SDH (Q007T0 29-280): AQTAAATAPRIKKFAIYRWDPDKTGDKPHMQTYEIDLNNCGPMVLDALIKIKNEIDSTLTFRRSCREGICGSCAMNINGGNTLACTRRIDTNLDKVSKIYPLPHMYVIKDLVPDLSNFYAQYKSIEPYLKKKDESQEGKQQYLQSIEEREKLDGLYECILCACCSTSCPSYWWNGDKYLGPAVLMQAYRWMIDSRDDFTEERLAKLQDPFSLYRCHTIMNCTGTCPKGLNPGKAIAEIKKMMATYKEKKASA
# Chain of porcine SDH (D0VWV4 30-169): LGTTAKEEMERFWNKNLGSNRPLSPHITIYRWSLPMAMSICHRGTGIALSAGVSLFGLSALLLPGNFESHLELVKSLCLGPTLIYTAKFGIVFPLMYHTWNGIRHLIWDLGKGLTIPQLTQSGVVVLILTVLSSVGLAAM
# Chain of porcine SDH (A5GZW8 57-159 limits assumed): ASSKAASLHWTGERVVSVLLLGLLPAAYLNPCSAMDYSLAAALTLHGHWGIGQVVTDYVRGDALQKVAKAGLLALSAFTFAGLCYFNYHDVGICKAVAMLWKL
# [18] = test system: wheat powdery mildew (WPM, Erysiphe graminis); type: in vivo; conditions: greenhouse
# [19] = target: ScSDH (Saccharomyces cerevisiae, UniProt P21801+P33421+P37298+Q00711); experiment: SDH activity assay; type: biochemical
# Chain of ScSDH (Q00711 29-640): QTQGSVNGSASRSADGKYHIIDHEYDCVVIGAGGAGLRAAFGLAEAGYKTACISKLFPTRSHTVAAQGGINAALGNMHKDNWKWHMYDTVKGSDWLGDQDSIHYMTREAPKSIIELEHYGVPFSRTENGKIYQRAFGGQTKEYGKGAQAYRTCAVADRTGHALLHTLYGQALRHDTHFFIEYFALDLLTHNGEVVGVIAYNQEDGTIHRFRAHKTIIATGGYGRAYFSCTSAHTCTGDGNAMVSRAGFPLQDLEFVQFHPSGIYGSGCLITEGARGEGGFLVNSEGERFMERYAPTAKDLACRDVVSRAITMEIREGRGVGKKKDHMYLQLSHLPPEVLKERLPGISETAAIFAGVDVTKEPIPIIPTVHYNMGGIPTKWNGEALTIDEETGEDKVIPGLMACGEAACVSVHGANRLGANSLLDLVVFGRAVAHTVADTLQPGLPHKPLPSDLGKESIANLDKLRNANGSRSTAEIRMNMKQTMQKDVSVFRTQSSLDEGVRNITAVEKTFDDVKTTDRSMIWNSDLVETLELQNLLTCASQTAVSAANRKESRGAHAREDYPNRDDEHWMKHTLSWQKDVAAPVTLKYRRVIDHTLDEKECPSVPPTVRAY
# Chain of ScSDH (P21801 21-266): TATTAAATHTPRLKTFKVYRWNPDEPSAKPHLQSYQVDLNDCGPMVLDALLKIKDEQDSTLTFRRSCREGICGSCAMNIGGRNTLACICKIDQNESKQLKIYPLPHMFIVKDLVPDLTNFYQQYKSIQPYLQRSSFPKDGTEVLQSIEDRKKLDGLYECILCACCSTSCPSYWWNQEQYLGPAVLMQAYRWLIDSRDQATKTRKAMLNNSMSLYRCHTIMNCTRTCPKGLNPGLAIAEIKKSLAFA
# Chain of ScSDH (P33421 51-198): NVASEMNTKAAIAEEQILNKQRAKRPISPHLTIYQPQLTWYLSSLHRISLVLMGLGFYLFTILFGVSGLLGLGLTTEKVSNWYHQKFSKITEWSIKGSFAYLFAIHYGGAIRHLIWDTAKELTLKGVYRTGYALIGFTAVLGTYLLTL
# Chain of ScSDH (P37298 32-181): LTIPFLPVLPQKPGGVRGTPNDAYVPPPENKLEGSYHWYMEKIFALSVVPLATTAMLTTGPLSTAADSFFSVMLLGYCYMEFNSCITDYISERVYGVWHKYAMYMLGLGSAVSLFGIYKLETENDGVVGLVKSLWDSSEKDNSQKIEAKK
smiles,measurement,setting,value
OCC1=C[C@H](N[C@H]2C[C@H](CO)[C@@H](O[C@@H]3O[C@H](CO)[C@@H](O)[C@H](O)[C@H]3O)[C@H](O)[C@H]2O)[C@H](O)[C@@H](O)[C@@H]1O [validamycin],Control efficiency (%),[1],48.42%
"C=C(CN(C(=O)c1c(C(F)F)nn(C)c1F)C1CC1)c1ccc(Cl)cc1Cl [E8, enprocymid]","inhibition rate (%), Fo",[2],87.33%
same,Control efficiency (%),[1],88.81%
same,EC50,[3],0.5431 µg/mL
same,"inhibition rate (%), Fg",[4],97.31%
same,"inhibition rate (%), As",[5],80.00%
same,"inhibition rate (%), Ss",[6],74.67%
same,"inhibition rate (%), Et",[7],100.00%
same,"inhibition rate (%), Pc",[8],76.33%
same,"inhibition rate (%), Pi",[9],81.97%
same,"inhibition rate (%), Uv",[10],100.00%
same,"inhibition rate (%), Aa",[11],95.67%
same,"inhibition rate (%), Fp",[12],85.33%
same,Toxicity level,[13]; by LC50 (96 h),moderately toxic
same,LC50 (96 h),"[13]; static test, 96 h",1.01 mg a.i./L
same,DON inhibition rate (%),[14]; 150 g a.i./ha,86.05%
same,DON inhibition rate (%),[14]; 180 g a.i./ha,89.40%
same,DON content,[14]; 150 g a.i./ha,217.5 µg/kg
same,DON content,[14]; 180 g a.i./ha,165.3 µg/kg
same,Control efficiency (%),[15],92.38%
same,Yield increase rate (%),[16],10.18%
same,Ki,[17],281 ± 14 nM
same,EC50,[18]; WPM,0.0462 µg/mL
same,activity against WPM relative to PYD,[18],over 20 fold
same,potency relative to PYD (IC50),"[19]; E8 IC50 vs PYD IC50, ScSDH",~1.3 fold
same,IC50,[19]; against ScSDH,30 ± 3 nM
same,Species selectivity,[19]; ratio of Ki for porcine SDH and ScSDH,14.78
same,Ki,"[19]; read-out: Ki, Yeast, inhibition constant against ScSDH",19 ± 1 nM
CC(C)(C)C(O)(CCc1ccc(Cl)cc1)Cn1cncn1 (centres unmarked) [tebuconazole],Control efficiency (%),[1],84.45%
